Measurements: PMC11588046 (Proceedings of the National Academy of Sciences of the …, 2024)
Substitutions are numbered along the chain they refer to. ≈ marks a conversion by molar mass, not a printed value. Read-outs that look alike come from different tables or passages of the source.

Experiments:
WT ALK2 = biological target: T1, WT ALK2 (Homo sapiens, UniProt Q04771); assay type: cell-based; settings: read-out: ALK2 IC50; NanoBRET, HEK293 cells
T1 sequence (Q04771 21-509): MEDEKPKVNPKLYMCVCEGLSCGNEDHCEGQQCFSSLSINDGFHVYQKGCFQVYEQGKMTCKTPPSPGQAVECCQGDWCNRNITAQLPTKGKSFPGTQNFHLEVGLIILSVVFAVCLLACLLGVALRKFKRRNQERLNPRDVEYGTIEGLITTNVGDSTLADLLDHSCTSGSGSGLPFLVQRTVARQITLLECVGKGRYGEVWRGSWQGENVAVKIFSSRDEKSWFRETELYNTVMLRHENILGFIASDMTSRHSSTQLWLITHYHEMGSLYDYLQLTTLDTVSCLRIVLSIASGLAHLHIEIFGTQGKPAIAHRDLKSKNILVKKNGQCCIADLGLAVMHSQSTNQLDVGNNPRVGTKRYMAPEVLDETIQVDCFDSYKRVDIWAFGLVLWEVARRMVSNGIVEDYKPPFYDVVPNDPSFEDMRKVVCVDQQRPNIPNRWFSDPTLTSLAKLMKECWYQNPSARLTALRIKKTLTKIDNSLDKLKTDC

mutant ALK2 (R206H) = biological target: T2, mutant ALK2 (R206H) (Homo sapiens, UniProt Q04771, R206H); assay type: cell-based; settings: read-out: ALK2 (R206H) IC50; NanoBRET, HEK293 cells
T2 sequence (Q04771 21-509 R206H): T1 sequence (Q04771 21-509) with R186H

WT ALK1 = WT ALK1 (Homo sapiens, UniProt P37023); assay: NanoBRET TE intracellular kinase assay; assay type: cell-based; settings: read-out: ALK1 IC50, HEK293 cells
Sequence of WT ALK1 (P37023 22-503): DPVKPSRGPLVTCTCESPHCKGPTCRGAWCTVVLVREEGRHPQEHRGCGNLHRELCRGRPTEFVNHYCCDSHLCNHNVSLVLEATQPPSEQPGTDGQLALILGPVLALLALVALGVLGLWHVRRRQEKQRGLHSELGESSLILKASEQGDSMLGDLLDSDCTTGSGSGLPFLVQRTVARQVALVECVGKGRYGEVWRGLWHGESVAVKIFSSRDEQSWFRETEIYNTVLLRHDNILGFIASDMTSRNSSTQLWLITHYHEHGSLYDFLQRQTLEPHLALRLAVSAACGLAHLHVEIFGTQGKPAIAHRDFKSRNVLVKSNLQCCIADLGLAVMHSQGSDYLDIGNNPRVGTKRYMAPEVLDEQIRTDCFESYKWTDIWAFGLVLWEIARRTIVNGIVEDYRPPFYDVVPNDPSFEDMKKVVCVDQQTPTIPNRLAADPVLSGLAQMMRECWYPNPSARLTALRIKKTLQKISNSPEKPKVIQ

[1] = Metabolic stability in mouse liver microsomes; assay type: in vitro ADME
[2] = Metabolic stability in human liver microsomes; assay type: in vitro ADME
Dynamic solubility assay = assay type: physicochemical
293 T-BRE-Luc cells = assay: BMP-induced luciferase activity in 293 T-BRE-Luc reporter cells; assay type: cell-based
In short: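 293T cells stably carrying a BMP-responsive element–luciferase reporter, about 20,000 per well, attached overnight. Pretreated 30 min with DMSO vehicle or test compound (0.04, 0.2, 1, 5, 25 μM) in phenol-red-free DMEM with 2 mM glutamine and 2% heat-inactivated FBS. Then stimulated 6 h with BMP2 (5 ng/mL), BMP6 (500 ng/mL) or BMP7 (500 ng/mL). BrightGLO luminescence normalized to ligand-only samples; dose-response curves fitted.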

[3] = system: FOP fibroblasts (GM00513); assay: pSMAD Western blot in primary FOP fibroblasts; assay type: cell-based, human; settings: FOP cells; for activin A-induced phosphorylation of SMAD1/5: 200 ng/mL activin A, inhibitor 1, 5 or 25 µM (LDN 1 µM); for BMP2-induced pSMAD1/5 activation: 5 ng/mL BMP2, inhibitor 1, 5 or 25 µM (LDN 1 µM)
In short: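 Primary fibroblasts from a patient with FOP (GM00513) were pretreated for 30 min with test compound (1, 5 or 25 µM) or a reference inhibitor (1 µM). Cells then received vehicle (DMSO), 200 ng/mL activin A or 5 ng/mL BMP2 for 45 min, with inhibitor present. Lysates were Western blotted for pSMAD1/5, total SMAD1, total SMAD5 and GAPDH (loading control). For activin A, pSMAD2/3 was also blotted.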

WT fibroblasts (GM01652) = assay: pSMAD1/5 Western blot in primary WT fibroblasts; assay type: cell-based, human; settings: 5 ng/mL BMP2, inhibitor 1, 5 or 25 µM (LDN 1 µM)

Compound: CNC(=O)[C@H]1C[C@H](n2c(-c3cc(OC)c(OC)c(OC)c3)nc3ccc(C(=O)NCCCN(C)C)cc32)C1 [CDD-2281]
- IC50 (WT ALK2): > 30000 nM
- IC50 (mutant ALK2 (R206H)): > 30000 nM
- IC50 (WT ALK1): > 30000 nM
- MLM t1/2 [1]: 804 min
- MLM t1/2 ([1]; U, extremely unstable): 807 min
- HLM t1/2 [2]: 768 min
- HLM t1/2 ([2]; U, extremely unstable): 769 min
- Solubility (Dynamic solubility assay): 199.6 µM (≈ 105 µg/mL)

Compound: COc1cc(-c2nc3ccc(C(=O)NCCCN4CCN(c5ccccc5)CC4)cc3n2C2CCC2)cc(OC)c1OC [CDD-2315]
- IC50 (WT ALK2): 570 nM
- IC50 (mutant ALK2 (R206H)): 1230 nM
- IC50 (WT ALK1): > 30000 nM
- MLM t1/2 ([1]; U, extremely unstable): 6.3 min
- HLM t1/2 ([2]; U, extremely unstable): 7.8 min
- Solubility (Dynamic solubility assay): 63.5 µM (≈ 37.1 µg/mL)
- IC50 (293 T-BRE-Luc cells; read-out: IC50 of BMP2-induced luciferase activity, 5 ng/mL BMP2, 6 h): 1490 nM
- IC50 (293 T-BRE-Luc cells; read-out: IC50 of BMP6-induced luciferase activity, 500 ng/mL BMP6, 6 h): 1460 nM
- IC50 (293 T-BRE-Luc cells; read-out: IC50 of BMP7-induced luciferase activity, 500 ng/mL BMP7, 6 h): 980 nM
- activin A-induced phosphorylation of SMAD1/5 [3]: significantly inhibit the activin A-induced phosphorylation of SMAD1/5 starting at the 1 µM concentration
- BMP2-induced pSMAD1/5 activation (WT fibroblasts (GM01652)): significantly reduced pSMAD1/5 at all the concentrations tested

Compound: CNC(=O)[C@H]1C[C@H](n2c(-c3cc(F)cc(OC)c3)nc3ccc(C(=O)NCCCN4CCN(c5ccccc5)CC4)cc32)C1 [CDD-2340]
- IC50 (WT ALK2): 5300 nM
- IC50 (mutant ALK2 (R206H)): 9250 nM
- IC50 (WT ALK1): > 30000 nM
- MLM t1/2 ([1]; U, extremely unstable): 7.1 min
- HLM t1/2 ([2]; U, extremely unstable): 24.4 min
- Solubility (Dynamic solubility assay): 121.8 µM (≈ 72.9 µg/mL)
- BMP2-induced pSMAD1/5 activation [3]: only the highest concentration (25 µM) was sufficient to significantly reduce pSMAD1/5 activation
- activin A-induced phosphorylation of SMAD1/5 [3]: significantly inhibit the activin A-induced phosphorylation of SMAD1/5 starting at the 1 µM concentration
- BMP2-induced pSMAD1/5 activation (WT fibroblasts (GM01652)): potently reduced BMP2-induced pSMAD1/5 activation in the WT fibroblasts at 5 and 25 µM

Compound: CNC(=O)[C@H]1C[C@H](n2c(-c3ccc(OC)c(OC)c3)nc3ccc(C(=O)NCCCN4CCN(c5cccc(C)c5C)CC4)cc32)C1 [CDD-2421]
- IC50 (WT ALK2): 1240 nM
- IC50 (mutant ALK2 (R206H)): 2400 nM
- IC50 (WT ALK1): > 30000 nM
- MLM t1/2 ([1]; U, extremely unstable): 3.7 min
- HLM t1/2 ([2]; U, extremely unstable): 6.0 min
- Solubility (Dynamic solubility assay): 44.8 µM (≈ 28.6 µg/mL)

Compound: COc1cc(-c2nc3ccc(C(=O)NCC4(O)CCN(Cc5ccccc5)CC4)cc3n2C2CCC2)cc(OC)c1OC [CDD-2795]
- IC50 (WT ALK2): 390 nM
- IC50 (mutant ALK2 (R206H)): 460 nM
- IC50 (WT ALK1): 8550 nM
- MLM t1/2 ([1]; U, extremely unstable): 2.9 min
- HLM t1/2 ([2]; U, extremely unstable): 17.0 min
- Solubility (Dynamic solubility assay): 141.5 µM (≈ 82.7 µg/mL)

Compound: c1ccc2c(-c3cnn4cc(-c5ccc(N6CCNCC6)cc5)cnc34)ccnc2c1 [LDN-193189, reference compound]
- BMP2-induced pSMAD1/5 activation [3]: effectively suppressed pSMAD1/5 activation
- activin A-induced phosphorylation of SMAD1/5 [3]: effectively suppressed pSMAD1/5 activation
- BMP2-induced pSMAD1/5 activation (WT fibroblasts (GM01652)): effectively suppressed pSMAD1/5 activation
